# Data reported in ChEMBL document CHEMBL3525900, “Pharmacokinetics, distribution, and metabolism of [14C]sunitinib in rats, monkeys, and humans” (Drug Metab Dispos, 2012).
# Columns and labels:
# Kidney = assay: Drug concentration in male Lister Hooded pigmented rat kidney assessed as radioactivity per gram of tissue at 20 mg/kg administered as single dose via gastric gavage measured after 72 hrs by autoradiographic analysis; assay type: ADME, organism-based; parameters: dose 20 mg/kg, dosed compound name [14C]Sunitinib; conditions: in vivo, po
# Zone of skin [1] = assay: Drug concentration in male Lister Hooded pigmented rat abdomen skin assessed as radioactivity per gram of tissue at 20 mg/kg administered as single dose via gastric gavage measured after 72 hrs by autoradiographic analysis; assay type: ADME, organism-based; parameters: dose 20 mg/kg, dosed compound name [14C]Sunitinib; conditions: in vivo, po
# [2] = Drug recovery in feces of female Sprague-Dawley rat at 15 mg/kg, po administered as single dose during 0 to 72 hrs by liquid scintillation counting; assay type: ADME, organism-based; parameters: dose 15 mg/kg, dosed compound name [14C]Sunitinib, route oral; conditions: in vivo
# Rattus norvegicus [3] = assay: Drug recovery in cage residue of female Sprague-Dawley rat at 15 mg/kg, po administered as single dose during 0 to 72 hrs by liquid scintillation counting; assay type: ADME, organism-based; parameters: dose 15 mg/kg, dosed compound name [14C]Sunitinib, route oral; conditions: in vivo
# Rattus norvegicus [4] = assay: Drug recovery in cage residue of male Sprague-Dawley rat at 15 mg/kg, po administered as single dose during 0 to 72 hrs by liquid scintillation counting; assay type: ADME, organism-based; parameters: dose 15 mg/kg, dosed compound name [14C]Sunitinib, route oral; conditions: in vivo
# Brain = assay: Drug concentration in female albino rat brain assessed as radioactivity per gram of tissue at 20 mg/kg administered as single dose via gastric gavage measured after 3 hrs by autoradiographic analysis; assay type: ADME, organism-based; parameters: dose 20 mg/kg, dosed compound name [14C]Sunitinib; conditions: in vivo, po
# Summary of the method: (§1)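 Sprague Dawley (albino) rats, ca 7-8 weeks old, received a single gastric-gavage dose of [14C]sunitinib L-malate at 20 mg/kg (15 mg freebase/kg, 100 µCi/kg). One animal per sex killed by CO2 at 3, 6, 24, 72 and 168 h, then frozen in CO2/hexane. 30 µm sagittal sections were cut and freeze-dried. Radioactivity per gram quantified by whole-body autoradiography using regression against standards. LOQ 0.04–0.06 µg freebase equiv/g.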
# Large intestine [5] = assay: Drug concentration in female albino rat large intestine assessed as radioactivity per gram of tissue at 20 mg/kg administered as single dose via gastric gavage measured after 3 hrs by autoradiographic analysis; assay type: ADME, organism-based; parameters: dose 20 mg/kg, dosed compound name [14C]Sunitinib; conditions: in vivo, po
# Summary of the method: (§2)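 Sprague Dawley albino rats, ca 7-8 weeks old, dosed once by gastric gavage with [14C]sunitinib L-malate (15 mg freebase/kg, 100 µCi/kg). One male and one female killed by CO2 at 3, 6, 24, 72 and 168 h. Carcasses frozen in solid CO2/hexane, embedded and cut into 30 µm sagittal sections, then freeze-dried. Radioactivity quantified by whole-body autoradiography against standards by regression, background subtracted.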
# [6] = Drug concentration in male Lister Hooded pigmented rat lachrymal gland assessed as radioactivity per gram of tissue at 20 mg/kg administered as single dose via gastric gavage measured after 24 hrs by autoradiographic analysis; assay type: ADME, organism-based; parameters: dose 20 mg/kg, dosed compound name [14C]Sunitinib; conditions: in vivo, po
# [7] = Drug concentration in male Lister Hooded pigmented rat skeletal muscle assessed as radioactivity per gram of tissue at 20 mg/kg administered as single dose via gastric gavage measured after 24 hrs by autoradiographic analysis; assay type: ADME, organism-based; parameters: dose 20 mg/kg, dosed compound name [14C]Sunitinib; conditions: in vivo, po
# Adrenal [8] = assay: Drug concentration in male albino rat adrenal assessed as radioactivity per gram of tissue at 20 mg/kg administered as single dose via gastric gavage measured after 6 hrs by autoradiographic analysis; assay type: ADME, organism-based; parameters: dose 20 mg/kg, dosed compound name [14C]Sunitinib; conditions: in vivo, po
# [9] = Drug concentration in female albino rat preputial gland assessed as radioactivity per gram of tissue at 20 mg/kg administered as single dose via gastric gavage measured after 6 hrs by autoradiographic analysis; assay type: ADME, organism-based; parameters: dose 20 mg/kg, dosed compound name [14C]Sunitinib; conditions: in vivo, po; summary of the method: as §2
# [10] = Drug concentration in female albino rat salivary gland assessed as radioactivity per gram of tissue at 20 mg/kg administered as single dose via gastric gavage measured after 6 hrs by autoradiographic analysis; assay type: ADME, organism-based; parameters: dose 20 mg/kg, dosed compound name [14C]Sunitinib; conditions: in vivo, po
# Lung = assay: Drug concentration in male Lister Hooded pigmented rat lung assessed as radioactivity per gram of tissue at 20 mg/kg administered as single dose via gastric gavage measured after 168 hrs by autoradiographic analysis; assay type: ADME, organism-based; parameters: dose 20 mg/kg, dosed compound name [14C]Sunitinib; conditions: in vivo, po
# Stomach [11] = assay: Drug concentration in male Lister Hooded pigmented rat stomach assessed as radioactivity per gram of tissue at 20 mg/kg administered as single dose via gastric gavage measured after 168 hrs by autoradiographic analysis; assay type: ADME, organism-based; parameters: dose 20 mg/kg, dosed compound name [14C]Sunitinib; conditions: in vivo, po
# Harderian gland = assay: Drug concentration in female albino rat harderian gland assessed as radioactivity per gram of tissue at 20 mg/kg administered as single dose via gastric gavage measured after 6 hrs by autoradiographic analysis; assay type: ADME, organism-based; parameters: dose 20 mg/kg, dosed compound name [14C]Sunitinib; conditions: in vivo, po; summary of the method: as §2
# [12] = Drug concentration in female albino rat bladder assessed as radioactivity per gram of tissue at 20 mg/kg administered as single dose via gastric gavage measured after 3 hrs by autoradiographic analysis; assay type: ADME, organism-based, Urinary bladder; parameters: dose 20 mg/kg, dosed compound name [14C]Sunitinib; conditions: in vivo, po; summary of the method: as §1
# [13] = Drug concentration in male Lister Hooded pigmented rat brown fat assessed as radioactivity per gram of tissue at 20 mg/kg administered as single dose via gastric gavage measured after 168 hrs by autoradiographic analysis; assay type: ADME, organism-based, Brown adipose tissue; parameters: dose 20 mg/kg, dosed compound name [14C]Sunitinib; conditions: in vivo, po
# Heart [14] = assay: Drug concentration in male Lister Hooded pigmented rat heart assessed as radioactivity per gram of tissue at 20 mg/kg administered as single dose via gastric gavage measured after 168 hrs by autoradiographic analysis; assay type: ADME, organism-based; parameters: dose 20 mg/kg, dosed compound name [14C]Sunitinib; conditions: in vivo, po
# Stomach [15] = assay: Drug concentration in female albino rat stomach assessed as radioactivity per gram of tissue at 20 mg/kg administered as single dose via gastric gavage measured after 72 hrs by autoradiographic analysis; assay type: ADME, organism-based; parameters: dose 20 mg/kg, dosed compound name [14C]Sunitinib; conditions: in vivo, po
# Adrenal [16] = assay: Drug concentration in female Lister Hooded pigmented rat adrenal assessed as radioactivity per gram of tissue at 20 mg/kg administered as single dose via gastric gavage measured after 24 hrs by autoradiographic analysis; assay type: ADME, organism-based; parameters: dose 20 mg/kg, dosed compound name [14C]Sunitinib; conditions: in vivo, po
# Summary of the method: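 Pigmented Lister Hooded rats, 7-8 weeks old, received [14C]sunitinib L-malate by gavage at 20 mg/kg (15 mg freebase/kg, 100 µCi/kg). One rat per sex was killed by CO2 at each of 24, 72, 168 and 336 h. Carcasses were frozen in solid CO2/hexane and cut into 30 µm sagittal sections, then freeze-dried. Tissue radioactivity was quantified by whole-body autoradiography calibrated against standards by regression (LOQ 0.04–0.06 µg eq/g).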
# Pancreas = assay: Drug concentration in male albino rat pancreas assessed as radioactivity per gram of tissue at 20 mg/kg administered as single dose via gastric gavage measured after 24 hrs by autoradiographic analysis; assay type: ADME, organism-based; parameters: dose 20 mg/kg, dosed compound name [14C]Sunitinib; conditions: in vivo, po
# Zone of skin [17] = assay: Drug concentration in male albino rat abdomen skin assessed as radioactivity per gram of tissue at 20 mg/kg administered as single dose via gastric gavage measured after 24 hrs by autoradiographic analysis; assay type: ADME, organism-based; parameters: dose 20 mg/kg, dosed compound name [14C]Sunitinib; conditions: in vivo, po
# [18] = Drug concentration in female albino rat uterus assessed as radioactivity per gram of tissue at 20 mg/kg administered as single dose via gastric gavage measured after 24 hrs by autoradiographic analysis; assay type: ADME, organism-based; parameters: dose 20 mg/kg, dosed compound name [14C]Sunitinib; conditions: in vivo, po
# [19] = Drug concentration in male albino rat uveal tract assessed as radioactivity per gram of tissue at 20 mg/kg administered as single dose via gastric gavage measured after 6 hrs by autoradiographic analysis; assay type: ADME, organism-based; parameters: dose 20 mg/kg, dosed compound name [14C]Sunitinib; conditions: in vivo, po
# Heart [20] = assay: Drug concentration in male albino rat heart assessed as radioactivity per gram of tissue at 20 mg/kg administered as single dose via gastric gavage measured after 24 hrs by autoradiographic analysis; assay type: ADME, organism-based; parameters: dose 20 mg/kg, dosed compound name [14C]Sunitinib; conditions: in vivo, po
# Large intestine [21] = assay: Drug concentration in female Lister Hooded pigmented rat large intestine assessed as radioactivity per gram of tissue at 20 mg/kg administered as single dose via gastric gavage measured after 24 hrs by autoradiographic analysis; assay type: ADME, organism-based; parameters: dose 20 mg/kg, dosed compound name [14C]Sunitinib; conditions: in vivo, po
# Summary of the method: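 Lister Hooded (pigmented) rats, ca 7-8 weeks old, acclimated 7 days, given [14C]sunitinib L-malate by gastric gavage at 20 mg/kg (15 mg freebase/kg, 100 µCi/kg). One male and one female killed by CO2 at 24, 72, 168 and 336 h. Carcasses frozen in solid CO2/hexane and embedded in frozen cellulose. 30 µm sagittal cryosections were freeze-dried. Tissue radioactivity measured by quantitative whole-body autoradiography against calibration standards, with background subtracted.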
# [22] = Drug concentration in female albino rat preputial gland assessed as radioactivity per gram of tissue at 20 mg/kg administered as single dose via gastric gavage measured after 72 hrs by autoradiographic analysis; assay type: ADME, organism-based; parameters: dose 20 mg/kg, dosed compound name [14C]Sunitinib; conditions: in vivo, po; summary of the method: as §2
compound,measurement,setting,value
CCN(CC)CCNC(=O)c1c(C)[nH]c(/[14CH]=C2\C(=O)Nc3ccc(F)cc32)c1C.O=C(O)C[C@H](O)C(=O)O,Radiolabel recovery,Kidney,0.26 ugequiv
same,Radiolabel recovery,Zone of skin [1],0.64 ugequiv
same,Radiolabel recovery,[2],71.1%
same,Radiolabel recovery,Rattus norvegicus [3],2.2%
same,Radiolabel recovery,Rattus norvegicus [4],1.5%
same,Radiolabel recovery,Brain,0.52 ugequiv
same,Radiolabel recovery,Large intestine [5],7 ugequiv
same,Radiolabel recovery,[6],0.94 ugequiv
same,Radiolabel recovery,[7],0.3 ugequiv
same,Radiolabel recovery,Adrenal [8],13.57 ugequiv
same,Radiolabel recovery,[9],14.48 ugequiv
same,Radiolabel recovery,[10],23.1 ugequiv
same,Radiolabel recovery,Lung,0.06 ugequiv
same,Radiolabel recovery,Stomach [11],0.06 ugequiv
same,Radiolabel recovery,Harderian gland,14.12 ugequiv
same,Radiolabel recovery,[12],3.73 ugequiv
same,Radiolabel recovery,[13],0.06 ugequiv
same,Radiolabel recovery,Heart [14],0.06 ugequiv
same,Radiolabel recovery,Stomach [15],0.15 ugequiv
same,Radiolabel recovery,Adrenal [16],3.59 ugequiv
same,Radiolabel recovery,Pancreas,1.68 ugequiv
same,Radiolabel recovery,Zone of skin [17],3.39 ugequiv
same,Radiolabel recovery,[18],0.96 ugequiv
same,Radiolabel recovery,[19],5.08 ugequiv
same,Radiolabel recovery,Heart [20],0.36 ugequiv
same,Radiolabel recovery,Large intestine [21],0.78 ugequiv
same,Radiolabel recovery,[22],0.24 ugequiv
